CHRM4 antagonist: antagonists of human muscarinic M4 receptor (CHRM4); CHO-hM4 cells, ACh EC80, Fluo-8 calcium fluorescence; inhibition, % at 3 µM; actives 0.73% (n = 360,000); P08173;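 active = inhibition above its plate's cutoff, the mean inhibition of sample wells plus 3 SD, cut at about 27% in these data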;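 note: 0% = acetylcholine EC80 with DMSO and 100% = DMSO without agonist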
Target sequence (P08173 whole entry, looked up): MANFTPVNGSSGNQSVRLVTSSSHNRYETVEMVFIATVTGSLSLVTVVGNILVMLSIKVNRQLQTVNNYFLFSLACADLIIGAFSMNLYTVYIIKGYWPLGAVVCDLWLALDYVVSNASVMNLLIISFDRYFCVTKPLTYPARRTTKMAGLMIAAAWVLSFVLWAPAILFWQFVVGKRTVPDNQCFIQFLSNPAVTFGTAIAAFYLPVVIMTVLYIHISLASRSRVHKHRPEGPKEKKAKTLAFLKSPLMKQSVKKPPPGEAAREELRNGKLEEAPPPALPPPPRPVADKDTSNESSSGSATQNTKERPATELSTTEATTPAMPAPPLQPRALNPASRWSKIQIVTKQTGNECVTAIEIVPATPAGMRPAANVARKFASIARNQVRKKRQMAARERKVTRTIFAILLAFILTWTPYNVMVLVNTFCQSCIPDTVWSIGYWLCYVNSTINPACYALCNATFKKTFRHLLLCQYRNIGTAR
CHRM5 antagonist: blocks acetylcholine activation of human M5 receptor; CHO-hM5 cells, Fluo-8 calcium fluorescence, ACh EC80; inhibition, % at 3 µM; actives 0.59% (n = 360,000); AID 624040;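 active = inhibition above a per-plate cutoff, the mean of that plate's test compounds plus 3 SD, cut at about 27% in these data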;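 note: 0% = acetylcholine EC80 with DMSO and 100% = DMSO without agonist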
CHRM5 PAM: CHRM5 positive allosteric modulation. activation, % at 3 µM. actives 0.3% (n = 360,000). AID 624038. CHO-K1 hM5, Fluo-8 calcium, ACh EC20 PAM; 0% = ACh EC20, 100% = ACh EC100;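 active = activation above the run cutoff, the mean activation of all test compounds plus 3 SD, cut at about 18% in these data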
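Assay system – human M5 receptor in CHO-K1 cells · Read-out – % activation, ACh-normalized · Technique – Fluo-8 calcium fluorescence · Dosing – single-point, 3 µM nominal · Incubation – Fluo-8 loading 80 min at 37 °C plus 30 min room temperature · Repeats – singlicate, one well per test compound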
M4 ag: agonists of human muscarinic M4 receptor (CHRM4). P08173. CHO-K1 hM4/Gqi5, Fluo-8 calcium fluorescence; vehicle 0%, full acetylcholine response 100%. activation, % at 3 µM. actives 0.14% (n = 360,000). AID 624127;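 active = activation above the run mean over all test wells plus 3 SD, cut at about 32% in these data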;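 note: peak over basal fluorescence ratio per well then scaled between controls; 0% = DMSO wells and 100% = acetylcholine at EC100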
M4 PAM: CHRM4 positive allosteric modulation; CHO-K1 hM4/Gqi5, Fluo-8 calcium fluorescence, ACh EC20; 0% = ACh EC20, 100% = maximal ACh; activation, % at 3 µM; actives 0.4% (n = 360,000); AID 624126;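 active = activation above its plate's cutoff, the mean activation of sample wells plus 3 SD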
M5 ag: agonists of human muscarinic M5 receptor (CHRM5); activation, % at 3 µM; AID 624037; actives 0.19% (n = 360,000); CHO-K1 hM5 cells, Fluo-8 calcium fluorescence; 0% DMSO wells, 100% maximal acetylcholine response; P08912;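 active = activation above the run's mean over test compounds plus 3 SD, cut at about 23% in these data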;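 note: signal is peak over basal fluorescence ratio across the kinetic read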
* hit, by the source's call. An excerpt weighted towards active compounds, which were near 1.8% of everything screened.

SMILES	CHRM4 antagonist	CHRM5 antagonist	CHRM5 PAM	M4 ag	M4 PAM	M5 ag
COc1ccc(CCNC(=O)COC(=O)C2COc3ccccc3O2)cc1 (stereo not given)	8.8	2.4	-5.7	0.4	2.6	0.1
CCC(C)NC(=O)C(NS(=O)(=O)c1cccc2nsnc12)c1ccccc1 (stereo not given)	-15.4	-2.1	35.2*	0.6	4.9	-9.4
O=C(CC1SCCNC1=O)Nc1cccc(C(F)(F)F)c1 (stereo not given)	-5.0	-1.8	1.7	2.9	32.4*	0.0
Cc1ccc(C(=O)N[C@@H](Cc2ccccc2)C(=O)N2CCC3(CC2)NCCc2[nH]cnc23)cc1C	-6.5	-14.1	7.9	1.3	-1.4	-2.8
O=C(NCc1ccc2c(c1)OCO2)c1cc2ccccc2o1	6.4	1.1	30.1*	0.1	4.8	-6.1
CCN1C(=NCc2ccco2)N[C@@H](c2cccc(C(F)(F)F)c2)C(C(=O)OC)=C1C	27.1*	20.0	-6.3	3.3	2.3	-3.0
Cc1ccc(-n2c(C)nn(CCOc3ccccc3)c2=O)cc1	-8.2	4.8	2.6	1.5	4.8	-3.7
O=C(NCCNC(=O)c1ccc(Cl)cc1Cl)c1ccco1	-16.2	-10.9	5.9	1.2	16.4*	-1.9
COC(=O)c1c(-c2ccncc2)csc1NC(=O)c1ccoc1C	31.8*	-2.6	-2.9	0.3	48.2*	-4.8
C[C@@]12C(=O)Nc3cc(Cl)ccc3C(=O)N1[C@H]1c3ccccc3OC[C@@H]1[C@@H]2c1ccccc1	33.1*	9.2	-15.5	2.8	-17.4	-1.6
CC(C)C[C@H]1CNC(=S)N1CC1CCN(CC2CCC(C(C)(C)C)CC2)CC1 (stereo not given in full)	50.5*	35.3*	-19.7	4.4	-16.8	-3.2
O=C(NN1C(=O)/C(=C/c2ccc(O)c(O)c2)SC1=S)c1ccccc1	16.5	13.6	-4.7	16.9	-11.4	40.4*
CCN(CC)C(=O)c1cccc(-c2csc(C(NC(C)=O)c3cccc(OC)c3)n2)c1 (stereo not given)	9.5	4.2	-7.5	2.5	-4.3	-1.0
CN(C)CCCN(C(=O)COc1ccc(Cl)cc1)c1nc2ccc(F)cc2s1	11.5	0.8	8.0	13.8	-5.8	1.7
Cn1c(=O)oc2cc(S(=O)(=O)N3CCN(c4ccccc4F)CC3)ccc21	-16.9	8.1	-6.1	0.8	6.8	-3.1
Cn1cc(CN2CCCCC2C(=O)Nc2ccc(-n3cccn3)cc2)cn1 (stereo not given)	1.2	27.3*	-6.6	0.3	-0.3	-6.7
CC(=O)OC1c2ccccc2C(=O)N1Cc1ccccc1Cl (stereo not given)	34.2*	5.9	-10.2	0.3	-11.2	-1.6
CCCCN1C(=N)N([C@@H](C)CN2CCC[C@H]2CN2C(N)=NC[C@@H]2Cc2ccccc2)C[C@H]1[C@H](C)CC	13.8	4.1	0.9	-0.1	-6.6	-9.3
COc1ccc(NC(=O)N2CCCC(c3ccccc3)C2)cc1 (stereo not given)	0.7	10.7	-2.3	1.1	0.4	-4.0
Oc1ccc(Nc2nc(-c3ccccc3)nc3ccccc23)cc1	5.5	6.6	-9.5	6.5	-2.3	-2.8
NC(=O)c1ccsc1NC(=O)COC(=O)/C=C/c1ccccc1	21.6	23.2	-30.4	26.8	-15.8	6.8
O=S(=O)(/C=C/C=C/S(=O)(=O)c1ccccc1)c1ccccc1	42.9*	2.4	5.9	5.7	-6.0	7.2
COc1ccccc1/C=C(\NC(=O)c1cccc(C)c1)C(=O)Nc1ccccn1	26.8*	11.4	13.2	8.1	27.5*	-1.9
COC(=O)c1ccc(C(=O)NC2CCSc3ccccc32)cc1 (stereo not given)	5.8	-6.1	2.4	1.0	-2.3	-4.4
O=[N+]([O-])c1ccccc1/C=N/NC1=NCCN1	-9.7	-8.8	19.1*	0.7	10.9	0.4
C[N+]1(C)CCC(=C(c2ccccc2)c2ccccc2)CC1	99.5*	98.7*	-18.8	0.1	-16.6	-1.9
CCOc1cc(-c2nc3ccccc3s2)ccc1O	31.4*	8.0	-13.0	-1.3	-24.6	-6.3
OC[C@@H]1CN(Cc2ccc(F)cc2)C[C@H](n2cnc3c(Nc4ccccc4)ncnc32)O1	-1.0	12.7	-8.9	16.1	-13.0	2.0
